Test results reported in ChEMBL document CHEMBL1152454, “Novel plasmid-mediated 16S rRNA m1A1408 methyltransferase, NpmA, found in a clinically isolated Escherichia coli strain resistant to structurally diverse aminoglycosides” (2007).
In brackets after ≈: the same amount, converted by molar mass. Activity calls are given as the source filed them. The rule behind the calls is not given here.

What was measured:
Escherichia coli [1] = assay: Antibacterial activity against Escherichia coli JM109 carrying pMCL-BE by agar dilution method; assay type: functional
Outline: (§1)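 Minimal inhibitory concentration (MIC) by agar dilution on Mueller-Hinton agar, following the CLSI protocol. Strains were routinely grown in LB broth at 37°C with shaking.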

Escherichia coli [2] = assay: Antibacterial activity against Escherichia coli CSH-2 by agar dilution method; assay type: functional; outline: as §1
Escherichia coli [3] = assay: Antibacterial activity against Escherichia coli JM109 carrying pMCL210 by agar dilution method; assay type: functional; outline: as §1
Escherichia coli [4] = assay: Antibacterial activity against Escherichia coli CSH-2 carrying Escherichia coli ARS3 pARS3 by agar dilution method; assay type: functional; outline: as §1
Escherichia coli [5] = assay: Antibacterial activity against Escherichia coli isolate ARS3 carrying pARS3 by agar dilution method; assay type: functional; outline: as §1
Nucleic Acid [6] = assay: Binding affinity to 16S rRNA G1494(N7) position in wild type Escherichia coli JM109 30S sunit at 100 uM by footprint assay; assay type: nucleic-acid assay
Outline: (§2)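 Aminoglycoside (1–1,000 μM final) was added, 37°C 30 min, then ice 10 min. DMS modification followed at 37°C for 10 min, then quench and rRNA extraction. G1494 protection was read by primer extension.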

Nucleic Acid [7] = assay: Binding affinity to 16S rRNA G1494(N7) position in A1408-methylated Escherichia coli JM109 30S sunit at 100 uM by footprint assay; assay type: nucleic-acid assay; outline: as §2
Nucleic Acid [8] = assay: Binding affinity to 16S rRNA G1494(N7) position in A1408-methylated Escherichia coli JM109 30S sunit at 1000 uM by footprint assay; assay type: nucleic-acid assay; outline: as §2
Nucleic Acid [9] = assay: Binding affinity to 16S rRNA G1494(N7) position in wild type Escherichia coli JM109 30S sunit at 1000 uM by footprint assay; assay type: nucleic-acid assay; outline: as §2
Escherichia coli [10] = assay: Antibacterial activity against Escherichia coli (DE3)pLysS carrying pCold-IV by microdilution susceptibility test; assay type: functional
Escherichia coli [11] = assay: Antibacterial activity against Escherichia coli (DE3)pLysS carrying pCold-NpmA by microdilution susceptibility test; assay type: functional
Nucleic Acid [12] = assay: Binding affinity to 16S rRNA G1494(N7) position in A1408-methylated Escherichia coli JM109 30S sunit by footprint assay; assay type: nucleic-acid assay
Outline: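 Aminoglycoside added (final 1 μM to 1,000 μM) for 30 min at 37°C, then 10 min on ice. DMS probing for 10 min at 37°C. The G1494 footprint was read by reverse-transcriptase primer extension.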

Compound	MIC (Escherichia coli [1])	MIC (Escherichia coli [2])	MIC (Escherichia coli [3])	MIC (Escherichia coli [4])	MIC (Escherichia coli [5])	Activity (Nucleic Acid [6])	Activity (Nucleic Acid [7])	Activity (Nucleic Acid [8])	Activity (Nucleic Acid [9])	MIC (Escherichia coli [10])	MIC (Escherichia coli [11])	Activity (Nucleic Acid [12])
NCC[C@H](O)C(=O)N[C@@H]1C[C@H](N)[C@@H](O[C@H]2O[C@H](CN)[C@@H](O)[C@H](O)[C@H]2O)[C@H](O)[C@H]1O[C@H]1O[C@H](CO)[C@@H](O)[C@H](N)[C@H]1O [AMIKACIN]	32 µg/mL (≈ 54.6 µM)	0.13 µg/mL (≈ 0.222 µM)	0.5 µg/mL (≈ 0.854 µM)	16 µg/mL (≈ 27.3 µM)	256 µg/mL (≈ 437 µM)	–	–	–	–	–	–	–
NC[C@H]1O[C@H](O[C@H]2[C@H](O)[C@@H](O[C@H]3O[C@H](CO)[C@@H](O)[C@H](N)[C@H]3O)[C@H](N)C[C@@H]2N)[C@H](O)[C@@H](O)[C@@H]1O [KANAMYCIN]	> 256 µg/mL	0.25 µg/mL (≈ 0.516 µM)	0.5 µg/mL (≈ 1.03 µM)	> 256 µg/mL	> 256 µg/mL	–	–	–	–	–	–	–
NC[C@H]1O[C@H](O[C@H]2[C@H](O[C@@H]3O[C@H](CO)[C@@H](O)[C@H]3O)[C@@H](O)[C@H](N)C[C@@H]2N)[C@H](N)[C@@H](O)[C@@H]1O [RIBOSTAMYCIN]	> 256 µg/mL	0.25 µg/mL (≈ 0.55 µM)	0.5 µg/mL (≈ 1.1 µM)	> 256 µg/mL	> 256 µg/mL	Active	inactive	inactive	Active	–	–	–
CN[C@@H]1[C@@H](O)[C@@H](O[C@@H]2[C@@H](O)[C@H](O[C@H]3OC(CN)=CC[C@H]3N)[C@@H](N)C[C@H]2N)OC[C@]1(C)O [SISOMICIN]	256 µg/mL (≈ 572 µM)	≤ 0.06 µg/mL	0.13 µg/mL (≈ 0.29 µM)	> 256 µg/mL	> 256 µg/mL	–	–	–	–	–	–	–
CN[C@@H]1[C@@H](O)[C@@H](O[C@@H]2[C@@H](O)[C@H](O[C@H]3O[C@H](CN)[C@@H](O)[C@H](O)[C@H]3O)[C@@H](N)C[C@H]2NC(=O)[C@@H](O)CN)OC[C@]1(C)O [ISEPAMICIN]	128 µg/mL (≈ 225 µM)	0.13 µg/mL (≈ 0.228 µM)	0.13 µg/mL (≈ 0.228 µM)	64 µg/mL (≈ 112 µM)	> 256 µg/mL	–	–	–	–	–	–	–
NC[C@@H]1CC[C@@H](N)[C@@H](O[C@H]2[C@H](O)[C@@H](O[C@H]3O[C@H](CO)[C@@H](O)[C@H](N)[C@H]3O)[C@H](N)C[C@@H]2N)O1 [DIBEKACIN]	128 µg/mL (≈ 283 µM)	0.13 µg/mL (≈ 0.288 µM)	0.25 µg/mL (≈ 0.554 µM)	128 µg/mL (≈ 283 µM)	> 256 µg/mL	–	–	–	–	–	–	–
CN[C@@H]1[C@H](O[C@H]2[C@H](O[C@H]3[C@H](O)[C@@H](O)[C@H](N=C(N)N)[C@@H](O)[C@@H]3N=C(N)N)O[C@@H](C)[C@]2(O)C=O)O[C@@H](CO)[C@H](O)[C@H]1O [STREPTOMYCIN]	1 µg/mL (≈ 1.72 µM)	1 µg/mL (≈ 1.72 µM)	1 µg/mL (≈ 1.72 µM)	32 µg/mL (≈ 55 µM)	128 µg/mL (≈ 220 µM)	–	–	–	–	–	–	–
CN[C@@H]1[C@@H](O[C@H]2O[C@H](CO)[C@@H](N)[C@H](O)[C@H]2O)OC2C[C@@H](N)[C@@H](O[C@H]3[C@H](O)[C@@H](O)[C@H](N)C[C@@H]3N)OC2[C@@H]1O (stereo not given in full) [APRAMYCIN]	> 256 µg/mL	1 µg/mL (≈ 1.85 µM)	2 µg/mL (≈ 3.71 µM)	> 256 µg/mL	> 256 µg/mL	–	–	–	–	3.9 µg/mL (≈ 7.23 µM)	> 1000 µg/mL	–
NC[C@@H]1O[C@H](O[C@H]2[C@@H](O)[C@H](O[C@@H]3[C@@H](O)[C@H](N)C[C@H](N)[C@H]3O[C@H]3O[C@H](CO)[C@@H](O)C[C@H]3N)O[C@@H]2CO)[C@H](N)[C@@H](O)[C@@H]1O[C@H]1O[C@H](CO)[C@@H](O)[C@H](O)[C@@H]1O [LIVIDOMYCIN]	32 µg/mL (≈ 42 µM)	0.5 µg/mL (≈ 0.656 µM)	2 µg/mL (≈ 2.63 µM)	16 µg/mL (≈ 21 µM)	256 µg/mL (≈ 336 µM)	–	–	–	–	–	–	–
NC[C@@H]1O[C@H](O[C@H]2[C@@H](O)[C@H](O[C@@H]3[C@@H](O)[C@H](N)C[C@H](N)[C@H]3O[C@H]3O[C@H](CO)[C@@H](O)[C@H](O)[C@H]3N)O[C@@H]2CO)[C@H](N)[C@@H](O)[C@@H]1O [PAROMOMYCIN]	4 µg/mL (≈ 6.5 µM)	0.5 µg/mL (≈ 0.812 µM)	1 µg/mL (≈ 1.62 µM)	4 µg/mL (≈ 6.5 µM)	64 µg/mL (≈ 104 µM)	–	–	–	–	–	–	–
CN[C@@H]1[C@H](O)[C@H](NC)[C@H]2O[C@@]3(O)C(=O)C[C@@H](C)O[C@H]3O[C@@H]2[C@H]1O [SPECTINOMYCIN]	16 µg/mL (≈ 48.1 µM)	16 µg/mL (≈ 48.1 µM)	16 µg/mL (≈ 48.1 µM)	> 256 µg/mL	> 256 µg/mL	–	–	–	–	–	–	–
CN[C@H]1C[C@@H](N)[C@H](O)[C@@H](O[C@@H]2O[C@H](CO)[C@H](O)[C@H]3O[C@@]4(O[C@H]23)O[C@H]([C@H](N)CO)[C@H](O)[C@H](O)[C@H]4O)[C@@H]1O	32 µg/mL (≈ 60.7 µM)	16 µg/mL (≈ 30.3 µM)	32 µg/mL (≈ 60.7 µM)	16 µg/mL (≈ 30.3 µM)	128 µg/mL (≈ 243 µM)	–	–	–	–	–	–	–
NC[C@H]1O[C@H](O[C@H]2[C@H](O)[C@@H](O[C@H]3O[C@H](CO)[C@@H](O)[C@H](N)[C@H]3O)[C@H](N)C[C@@H]2N)[C@H](N)C[C@@H]1O [TOBRAMYCIN]	128 µg/mL (≈ 274 µM)	≤ 0.06 µg/mL	0.13 µg/mL (≈ 0.278 µM)	128 µg/mL (≈ 274 µM)	> 256 µg/mL	–	–	–	–	–	–	–
NCC[C@H](O)C(=O)N[C@@H]1C[C@H](N)[C@@H](O[C@H]2O[C@H](CN)CC[C@H]2N)[C@H](O)[C@H]1O[C@H]1O[C@H](CO)[C@@H](O)[C@H](N)[C@H]1O [ARBEKACIN]	4 µg/mL (≈ 7.24 µM)	0.13 µg/mL (≈ 0.235 µM)	0.25 µg/mL (≈ 0.452 µM)	4 µg/mL (≈ 7.24 µM)	64 µg/mL (≈ 116 µM)	–	–	–	–	–	–	–
NC[C@@H]1O[C@H](O[C@H]2[C@@H](O)[C@H](O[C@@H]3[C@@H](O)[C@H](N)C[C@H](N)[C@H]3O[C@H]3O[C@H](CN)[C@@H](O)[C@H](O)[C@H]3N)O[C@@H]2CO)[C@H](N)[C@@H](O)[C@@H]1O [FRAMYCETIN]	64 µg/mL (≈ 104 µM)	0.13 µg/mL (≈ 0.212 µM)	0.25 µg/mL (≈ 0.407 µM)	64 µg/mL (≈ 104 µM)	> 256 µg/mL	Active	inactive	inactive	Active	–	–	–
GENTAMICIN	16 µg/mL	< 0.06 µg/mL	0.13 µg/mL	128 µg/mL	> 256 µg/mL	Active	inactive	inactive	Active	–	–	Dose-dependent effect
CCN[C@@H]1C[C@H](N)[C@@H](O[C@H]2OC(CN)=CC[C@H]2N)[C@H](O)[C@H]1O[C@H]1OC[C@](C)(O)[C@H](NC)[C@H]1O [NETILMICIN]	> 256 µg/mL	≤ 0.06 µg/mL	0.13 µg/mL (≈ 0.273 µM)	> 256 µg/mL	> 256 µg/mL	–	–	–	–	–	–	–
